Here are results for two molecules from ChEMBL document CHEMBL1156205, “Synthesis and antibacterial activity of new 9-O-arylpropenyloxime ketolides” (2010).

≈ marks a conversion by molar mass, not a printed value.

Type in all cases: functional
The test system of test [1] is Streptococcus pneumoniae. Kind of test: Antibacterial activity against Streptococcus pneumoniae ATCC 49619 by agar dilution method. Particulars: ATCC49619. In a few lines:
(§1)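 MIC determined by agar dilution on Mueller–Hinton agar against reference strains.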
On the technique in general: In agar dilution the substance is mixed into plates at graded concentrations.

Test [2] has as its system Staphylococcus aureus. Kind of test: Antibacterial activity against methicillin-susceptible Staphylococcus aureus isolate 2 by agar dilution method. Put shortly:
(§2)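 MIC determined by agar dilution on Mueller–Hinton agar against clinically isolated methicillin-susceptible S. aureus.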

The test system of test [3] is Streptococcus pyogenes. Kind of test: Antibacterial activity against Streptococcus pyogenes ATCC 8668 by agar dilution method. Put shortly: (§3)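 MIC measured by agar dilution on Mueller–Hinton agar. Strains were a reference culture and clinically isolated strains. The pneumococcal isolates were penicillin-susceptible clinical isolates.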
Test [4] relates to Streptococcus pyogenes. Kind of test: Antibacterial activity against Streptococcus pyogenes isolate 2 by agar dilution method. In a few lines: as §3
For test [5], the system named is Streptococcus pneumoniae. Kind of test: Antibacterial activity against penicillin-susceptible Streptococcus pneumoniae isolate S1 by agar dilution method. In a few lines:
as §3

The test system of test [6] is Staphylococcus aureus. Kind of test: Antibacterial activity against methicillin-resistant Staphylococcus aureus 2 by agar dilution method. Put shortly:
(§4)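 MIC determined by agar dilution on Mueller–Hinton agar against clinical strains of methicillin-resistant S. aureus.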

Test [7] concerns Staphylococcus aureus. Description: Antibacterial activity against methicillin-resistant Staphylococcus aureus 3 by agar dilution method. In a few lines:
as §4

Test [8] has as its system Streptococcus pyogenes. Description: Antibacterial activity against Streptococcus pyogenes isolate 1 by agar dilution method. Put shortly: as §3
For test [9], the system named is Streptococcus pneumoniae. Description: Antibacterial activity against penicillin intermediate-resistant Streptococcus pneumoniae isolate I3 by agar dilution method. Put shortly: (§5)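 MIC determined by agar dilution on Mueller–Hinton agar against clinically isolated penicillin-intermediate-resistant S. pneumoniae.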
The test system of test [10] is Streptococcus pneumoniae. Description: Antibacterial activity against penicillin intermediate-resistant Streptococcus pneumoniae isolate I2 by agar dilution method. Put shortly: as §5
Test [11] relates to Staphylococcus aureus. Kind of test: Antibacterial activity against methicillin-resistant Staphylococcus aureus 1 by agar dilution method. Put shortly:
as §4

In test [12] the test system is Staphylococcus aureus. Kind of test: Antibacterial activity against methicillin-susceptible Staphylococcus aureus isolate 1 by agar dilution method. In a few lines: as §2
Test [13] has as its system Streptococcus pneumoniae. Kind of test: Antibacterial activity against penicillin intermediate-resistant Streptococcus pneumoniae isolate I1 by agar dilution method. Put shortly: as §5
The subject of test [14] is Streptococcus pyogenes. Kind of test: Antibacterial activity against Streptococcus pyogenes isolate 3 by agar dilution method. In a few lines:
as §3

The test system of test [15] is Staphylococcus aureus. Description: Antibacterial activity against methicillin-susceptible Staphylococcus aureus isolate 3 by agar dilution method. In a few lines: as §2
Test [16] has as its system Staphylococcus aureus. Description: Antibacterial activity against methicillin-susceptible Staphylococcus aureus ATCC 29213 by agar dilution method. Put shortly: as §1
Test [17] deals with Streptococcus pneumoniae. Description: Antibacterial activity against penicillin-susceptible Streptococcus pneumoniae isolate S2 by agar dilution method. In a few lines: as §3

Regarding `CC[C@H]1OC(=O)[C@H](C)C(=O)[C@H](C)[C@@H](O[C@@H]2O[C@H](C)C[C@H](N(C)C)[C@H]2O)[C@](C)(OC)C[C@@H](C)/C(=N\OC/C=C/c2ccc3c(c2)CCC3=O)[C@H](C)[C@@H](O)[C@]1(C)O`, the MIC (in general, the least concentration at which growth counts as inhibited) was 0.25 µg/mL (≈ 0.323 µM) against Streptococcus pneumoniae [1]; 1 µg/mL (≈ 1.29 µM) in the test on Staphylococcus aureus [2]; 0.25 µg/mL (≈ 0.323 µM) in the test on Streptococcus pyogenes [3]; 0.25 µg/mL (≈ 0.323 µM) with Streptococcus pyogenes [4]; 0.06 µg/mL (≈ 0.0776 µM) against Streptococcus pneumoniae [5]; 128 µg/mL (≈ 166 µM) in the test on Staphylococcus aureus [6]. Moreover, the MIC was 1 µg/mL (≈ 1.29 µM) in the test on Staphylococcus aureus [7]; 0.06 µg/mL (≈ 0.0776 µM) against Streptococcus pyogenes [8]; 8 µg/mL (≈ 10.3 µM) with Streptococcus pneumoniae [9]; 0.25 µg/mL (≈ 0.323 µM) in the test on Streptococcus pneumoniae [10]; 128 µg/mL (≈ 166 µM) in the test with Staphylococcus aureus [11]; 1 µg/mL (≈ 1.29 µM) in the test with Staphylococcus aureus [12]. Moreover, the MIC is 64 µg/mL (≈ 82.8 µM) against Streptococcus pneumoniae [13]; 0.25 µg/mL (≈ 0.323 µM) in the test on Streptococcus pyogenes [14]; 1 µg/mL (≈ 1.29 µM) with Staphylococcus aureus [15]; 1 µg/mL (≈ 1.29 µM) in the test on Staphylococcus aureus [16]; 0.06 µg/mL (≈ 0.0776 µM) with Streptococcus pneumoniae [17].
Regarding `CC[C@H]1OC(=O)[C@H](C)C(=O)[C@H](C)[C@@H](O[C@@H]2O[C@H](C)C[C@H](N(C)C)[C@H]2O)[C@](C)(OC)C[C@@H](C)/C(=N\OC/C=C/c2ccc3c(c2)OCO3)[C@H](C)[C@@H](O)[C@]1(C)O`, the minimum inhibitory concentration (MIC) against Streptococcus pneumoniae [1] came to 0.25 µg/mL (≈ 0.328 µM); with Staphylococcus aureus [2] it was 0.5 µg/mL (≈ 0.655 µM); in the test with Streptococcus pyogenes [3], 0.25 µg/mL (≈ 0.328 µM); in the test with Streptococcus pyogenes [4] it was 0.25 µg/mL (≈ 0.328 µM); against Streptococcus pneumoniae [5], 0.06 µg/mL (≈ 0.0786 µM); in the test with Staphylococcus aureus [6], 128 µg/mL (≈ 168 µM). Also, the MIC came out at 1 µg/mL (≈ 1.31 µM) in the test on Staphylococcus aureus [7]; 0.06 µg/mL (≈ 0.0786 µM) in the test on Streptococcus pyogenes [8]; 0.25 µg/mL (≈ 0.328 µM) in the test with Streptococcus pneumoniae [9]; 0.25 µg/mL (≈ 0.328 µM) in the test with Streptococcus pneumoniae [10]; 128 µg/mL (≈ 168 µM) in the test on Staphylococcus aureus [11]; 1 µg/mL (≈ 1.31 µM) in the test with Staphylococcus aureus [12]. In addition, the minimal inhibitory concentration (MIC) against Streptococcus pneumoniae [13] amounted to 64 µg/mL (≈ 83.9 µM); with Streptococcus pyogenes [14] it was 0.25 µg/mL (≈ 0.328 µM); against Staphylococcus aureus [15], 0.5 µg/mL (≈ 0.655 µM); against Staphylococcus aureus [16] it was 1 µg/mL (≈ 1.31 µM); in the test with Streptococcus pneumoniae [17], 0.06 µg/mL (≈ 0.0786 µM).
